The record followed here is ChEMBL document CHEMBL2429863, “Cytotoxic deoxybenzoins and diphenylethylenes from Arundina graminifolia” (J Nat Prod, 2013).

A value given as a limit tells only on which side of the number the result lay.

Type in all cases: functional, cell-based
The subject of one assay is MCF7. The experiment in a line: Cytotoxicity against human MCF7 cells after 48 hrs by MTT assay. The conditions noted are these: MCF7, 48 h. The method, boiled down:
(§1)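 Tumor cells from ATCC, grown in RPMI1640 or DMEM with 10% FBS at 37 °C, 5% CO2. Adherent cells plated and allowed to attach 12 h; suspension cells seeded just before dosing at 1 × 10^5 cells/mL. Compounds at various concentrations in triplicate for 48 h; paclitaxel positive control. MTT added for 4 h at 37 °C, then lysis with 20% SDS–50% DMF; formazan read colorimetrically.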

A further assay has as its system PC-3. The experiment in a line: Cytotoxicity against human PC3 cells after 48 hrs by MTT assay. The following applies: PC-3, 48 h. The method, boiled down: as §1
Assay [1] in a line: Cytotoxicity against human SH-SY5Y cells after 48 hrs by MTT assay. The method, boiled down: as §1
In general terms: Tetrazolium assays rely on reduction of a dye to a coloured formazan, in cell work by metabolically active cells.

The subject of the next assay is A549. Put plainly: Cytotoxicity against human A549 cells after 48 hrs by MTT assay. The conditions noted are these: A549, 48 h. The method, boiled down: as §1
Another assay concerns NB-4. Put plainly: Cytotoxicity against human NB4 cells after 48 hrs by MTT assay. The following applies: NB-4, 48 h. In short, it runs like this: as §1

By IC50 is commonly meant the concentration that inhibits the measured activity by half. A high value points to weaker potency in that assay. Turning to `CC1=CC(=O)c2c(O)cc(CC(=O)c3ccc(O)cc3)cc2OC1`, the IC50 with MCF7 was found to be 5.4 µM; in the assay on PC-3, 3.4 µM; in assay [1], 1.8 µM; in the assay with A549, 2.2 µM; in the assay on NB-4 it was 7.6 µM.

For `COc1ccc(C(=O)Cc2cc(O)c3c(c2)OCC(C)=CC3=O)cc1`, the IC50 (with MCF7; in the assay on PC-3; in assay [1]; with A549; with NB-4) was above 10 µM each time.

For `COc1ccc(C(=O)Cc2cc(O)c3c(c2)OC(C)(C)CC3=O)cc1`, the IC50 (with MCF7; in the assay on PC-3; in assay [1]; in the assay with A549; in the assay on NB-4) was above 10 µM each time.

Consider `COc1ccc(C(=O)Cc2cc(OC)c3c(c2)OC(C)(C)CC3=O)cc1`, for which the IC50 was 8.5 µM in the assay on MCF7; above 10 µM in the assay on PC-3; above 10 µM in assay [1]; 6.4 µM in the assay on A549; above 10 µM in the assay on NB-4.

In the case of `OCCc1c(O)cc(/C=C/c2cc(O)cc(O)c2)cc1O`, the IC50 in the assay with MCF7 was determined as 6.4 µM; in the assay on PC-3 it was 5.6 µM; in assay [1] it was 7.8 µM; with A549 it was 8.1 µM; in the assay on NB-4 it was 5.5 µM.

With `COc1cc(/C=C/c2cc(O)c(CCO)c(O)c2)cc(OC)c1`, the IC50 with MCF7 is 5.9 µM; in the assay with PC-3, 8.7 µM; in assay [1], 6.2 µM; in the assay with A549 it was 5.5 µM; in the assay with NB-4, 4.8 µM.

On to `CC(C)CCC(=O)c1c(O)cc(CC(=O)c2ccccc2)cc1O`, for which the IC50 was 5.5 µM in the assay on MCF7; 6.8 µM in the assay with PC-3; 3.2 µM in assay [1]; 5.2 µM with A549; 2.1 µM in the assay on NB-4.

Turning to `CC(C)c1cc(=O)c2c(O)cc(CC(=O)c3ccccc3)cc2o1`, the IC50 (in the assay with MCF7; in the assay on PC-3; in assay [1]; in the assay with A549; in the assay on NB-4) was above 10 µM in each case.

`CC(=O)Oc1cc(CC(=O)c2ccccc2)cc2oc(C(C)C)cc(=O)c12`: the IC50 (with MCF7; in the assay with PC-3; in assay [1]; in the assay with A549; in the assay on NB-4) was above 10 µM in each case.

The molecule `CC(=O)O[C@H]1C(=O)[C@@]2(C)[C@H]([C@H](OC(=O)c3ccccc3)[C@]3(O)C[C@H](OC(=O)[C@H](O)[C@@H](NC(=O)c4ccccc4)c4ccccc4)C(C)=C1C3(C)C)[C@]1(OC(C)=O)CO[C@@H]1C[C@@H]2O` [PACLITAXEL] came in with an IC50 in assay [1] of 0.2 µM.

Regarding `COc1ccc(C(=O)Cc2cc(O)c(C(=O)CCC(C)C)c(O)c2)cc1`, the IC50 (in the assay on MCF7; in the assay with PC-3; in assay [1]; in the assay with A549; in the assay with NB-4) was above 10 µM each time.

Turning to `COc1cc(/C=C/c2cc(O)cc(O)c2)cc(O)c1CCO`, the IC50 in the assay with MCF7 was 5.3 µM; with PC-3, 2.2 µM; in assay [1], 4.5 µM; in the assay on A549, 6.5 µM; in the assay on NB-4, 3.3 µM.
